pIC50, pKi: −log10 of the molar value.
Experiments:
Cytochrome P450 3A4 [1] = molecular target: T1, Cytochrome P450 3A4 (Homo sapiens, UniProt P08684); assay: Inhibition of human CYP3A4 in human liver microsomes assessed as formation of 6beta-hydroxy-testosterone using testosterone as substrate by high throughput mass spectrometry in absence of NADPH; type: ADME, Microsome
CYP3A4 = CYP3A4 (Homo sapiens, UniProt P08684); assay: Ratio of IC50 for human CYP3A4 in absence of NADPH to IC50 for human CYP3A4 preincubated for 30 mins in presence of NADPH; settings: read-out: Ratio IC50
Chain of CYP3A4 (P08684 whole entry): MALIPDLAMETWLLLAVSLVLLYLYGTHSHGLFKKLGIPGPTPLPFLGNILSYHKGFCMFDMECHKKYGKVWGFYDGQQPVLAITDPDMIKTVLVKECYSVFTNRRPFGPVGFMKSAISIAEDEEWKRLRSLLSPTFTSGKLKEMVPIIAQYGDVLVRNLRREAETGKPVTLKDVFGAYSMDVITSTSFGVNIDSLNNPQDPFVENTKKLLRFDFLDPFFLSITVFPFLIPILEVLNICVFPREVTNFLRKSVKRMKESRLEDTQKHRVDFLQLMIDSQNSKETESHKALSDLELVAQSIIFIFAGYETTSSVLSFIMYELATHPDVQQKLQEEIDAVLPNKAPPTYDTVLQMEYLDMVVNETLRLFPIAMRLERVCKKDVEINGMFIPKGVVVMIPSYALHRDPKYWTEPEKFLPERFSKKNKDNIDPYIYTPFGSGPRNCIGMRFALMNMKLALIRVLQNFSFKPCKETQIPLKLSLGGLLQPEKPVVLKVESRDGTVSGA

Renin [2] = molecular target: T2, Renin (Homo sapiens, UniProt P00797); assay: Inhibition of human recombinant renin in human citreated-plasma
T2 sequence (P00797 whole entry): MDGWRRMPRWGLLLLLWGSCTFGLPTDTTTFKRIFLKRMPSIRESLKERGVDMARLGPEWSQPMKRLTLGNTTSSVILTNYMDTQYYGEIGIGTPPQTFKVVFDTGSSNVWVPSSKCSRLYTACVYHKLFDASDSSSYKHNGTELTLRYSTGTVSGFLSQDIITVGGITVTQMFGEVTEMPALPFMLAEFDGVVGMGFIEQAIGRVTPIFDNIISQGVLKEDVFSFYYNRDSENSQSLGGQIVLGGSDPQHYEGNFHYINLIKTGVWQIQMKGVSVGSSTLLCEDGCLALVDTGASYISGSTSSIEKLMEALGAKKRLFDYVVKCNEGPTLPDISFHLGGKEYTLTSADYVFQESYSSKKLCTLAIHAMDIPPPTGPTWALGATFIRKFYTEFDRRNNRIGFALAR

Cytochrome P450 3A4 [3] = molecular target: T1, Cytochrome P450 3A4; assay: Inhibition of human CYP3A4 in human liver microsomes assessed as formation of 6beta-hydroxy-testosterone using testosterone as substrate by high throughput mass spectrometry preincubated for 30 mins in presence of NADPH; type: ADME, Microsome
[4] = molecular target: Voltage-gated inwardly rectifying potassium channel KCNH2 (Homo sapiens, UniProt Q12809); assay: Binding affinity to human ERG
Chain of Voltage-gated inwardly rectifying potassium channel KCNH2 (Q12809 whole entry): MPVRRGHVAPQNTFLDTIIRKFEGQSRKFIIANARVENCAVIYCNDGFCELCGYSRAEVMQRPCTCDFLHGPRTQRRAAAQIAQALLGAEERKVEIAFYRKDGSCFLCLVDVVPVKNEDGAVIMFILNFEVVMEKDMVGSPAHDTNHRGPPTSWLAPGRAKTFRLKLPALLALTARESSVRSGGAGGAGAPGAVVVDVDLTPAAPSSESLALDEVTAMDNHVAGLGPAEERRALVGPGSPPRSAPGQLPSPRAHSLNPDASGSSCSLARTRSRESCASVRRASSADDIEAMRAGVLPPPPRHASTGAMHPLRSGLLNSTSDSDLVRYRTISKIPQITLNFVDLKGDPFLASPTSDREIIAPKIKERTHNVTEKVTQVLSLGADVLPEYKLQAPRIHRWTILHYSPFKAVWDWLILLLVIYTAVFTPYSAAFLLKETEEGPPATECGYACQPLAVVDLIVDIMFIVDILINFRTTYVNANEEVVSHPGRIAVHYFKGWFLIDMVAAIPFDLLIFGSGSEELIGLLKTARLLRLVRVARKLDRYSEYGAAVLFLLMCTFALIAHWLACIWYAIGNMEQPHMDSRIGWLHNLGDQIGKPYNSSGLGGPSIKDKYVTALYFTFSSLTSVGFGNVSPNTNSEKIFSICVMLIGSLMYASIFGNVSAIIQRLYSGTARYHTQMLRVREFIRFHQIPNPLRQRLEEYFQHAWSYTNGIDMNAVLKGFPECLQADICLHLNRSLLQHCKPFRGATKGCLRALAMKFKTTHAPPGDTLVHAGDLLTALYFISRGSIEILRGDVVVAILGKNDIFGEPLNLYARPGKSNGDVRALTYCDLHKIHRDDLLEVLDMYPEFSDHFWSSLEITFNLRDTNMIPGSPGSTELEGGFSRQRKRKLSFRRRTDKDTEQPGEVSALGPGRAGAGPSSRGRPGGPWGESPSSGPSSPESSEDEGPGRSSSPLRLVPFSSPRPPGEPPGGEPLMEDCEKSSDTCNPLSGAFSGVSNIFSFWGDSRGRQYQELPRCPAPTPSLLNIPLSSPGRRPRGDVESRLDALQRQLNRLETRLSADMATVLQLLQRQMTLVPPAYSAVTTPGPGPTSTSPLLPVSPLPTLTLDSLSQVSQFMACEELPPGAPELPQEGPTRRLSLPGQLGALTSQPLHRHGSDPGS

Renin [5] = molecular target: T2, Renin; assay: Inhibition of human recombinant renin in PBS buffer using tetradecapeptide at pH 7.4
Liver [6] = assay: Metabolic stability in Sprague-Dawley rat liver S9 fraction assessed as conversion to (1R,2R)-2-((3-(((3R,4S)-N-cyclopropyl-4-(4-(2-(2,6-dichloro-4-methylphenoxy)ethoxy)phenyl)piperidine-3-carboxamido)methyl)-5-(3-methoxypropyl)phenoxy)methyl)cyclopropanecarboxylic acid after 20 mins; type: ADME, subcellular; settings: s9, 20 min
Procedure, shortened: (§1)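 Prodrugs were incubated for 20 min in rat or human whole blood, or in rat or human liver S9 fraction (n = 2). The read-out was % conversion to the parent carboxylic acid.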

[7] = Oral bioavailability in Beagle dog at 3 mg/kg in 0.5% methocel; type: ADME, organism-based, Canis lupus familiaris; settings: in vivo
Blood [8] = assay: Metabolic stability in Sprague-Dawley rat whole blood assessed as conversion to (1R,2R)-2-((3-(((3R,4S)-N-cyclopropyl-4-(4-(2-(2,6-dichloro-4-methylphenoxy)ethoxy)phenyl)piperidine-3-carboxamido)methyl)-5-(3-methoxypropyl)phenoxy)methyl)cyclopropanecarboxylic acid after 20 mins; type: ADME, tissue-based; procedure, shortened: as §1
Liver [9] = assay: Metabolic stability in human liver S9 fraction assessed as conversion to (1R,2R)-2-((3-(((3R,4S)-N-cyclopropyl-4-(4-(2-(2,6-dichloro-4-methylphenoxy)ethoxy)phenyl)piperidine-3-carboxamido)methyl)-5-(3-methoxypropyl)phenoxy)methyl)cyclopropanecarboxylic acid after 20 mins; type: ADME, subcellular; settings: s9, 20 min; procedure, shortened: as §1
Blood [10] = assay: Metabolic stability in rhesus monkey whole blood assessed as conversion to (1R,2R)-2-((3-(((3R,4S)-N-cyclopropyl-4-(4-(2-(2,6-dichloro-4-methylphenoxy)ethoxy)phenyl)piperidine-3-carboxamido)methyl)-5-(3-methoxypropyl)phenoxy)methyl)cyclopropanecarboxylic acid after 20 mins; type: ADME, tissue-based, Macaca mulatta
[11] = AUC (0 to 24 hrs) in Sprague-Dawley rat at 30 mg/kg, po as 0.5% methocel suspension; type: ADME, organism-based; parameters: time < 24 hr, dose 30 mg/kg, route oral; settings: plasma
[12] = AUC (0 to 24 hrs) in Beagle dog at 3 mg/kg, po in 0.5% methocel; type: ADME, organism-based, Canis lupus familiaris; parameters: time < 24 hr, dose 3 mg/kg, route oral; settings: plasma
Blood [13] = assay: Metabolic stability in human whole blood assessed as conversion to (1R,2R)-2-((3-(((3R,4S)-N-cyclopropyl-4-(4-(2-(2,6-dichloro-4-methylphenoxy)ethoxy)phenyl)piperidine-3-carboxamido)methyl)-5-(3-methoxypropyl)phenoxy)methyl)cyclopropanecarboxylic acid after 20 mins; type: ADME, tissue-based; procedure, shortened: as §1
[14] = Metabolic stability in dog whole blood assessed as conversion to (1R,2R)-2-((3-(((3R,4S)-N-cyclopropyl-4-(4-(2-(2,6-dichloro-4-methylphenoxy)ethoxy)phenyl)piperidine-3-carboxamido)methyl)-5-(3-methoxypropyl)phenoxy)methyl)cyclopropanecarboxylic acid after 20 mins; type: ADME, tissue-based, Canis lupus familiaris
[15] = Oral bioavailability in Sprague-Dawley rat at 30 mg/kg as 0.5% methocel suspension; type: ADME, organism-based; settings: in vivo
[16] = Bioavailability in Sprague-Dawley rat at 20 mg/kg, intra-duodenum in 5% dextrose; type: ADME, organism-based; settings: in vivo
Procedure, shortened: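 Rats were dosed directly into the duodenum at 20 mg/kg in 5% dextrose, 1 mL/kg. Bioavailability was calculated for the parent carboxylic acid.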

[17] = AUC (0 to 24 hrs) in Sprague-Dawley rat at 30 mg/kg, po in 60% PEG 200 at PH 2.5; type: ADME, organism-based; parameters: time < 24 hr, dose 30 mg/kg, route oral; settings: plasma
[18] = Clearance in Sprague-Dawley rat at 30 mg/kg, po in 0.5% methocel and 3 to 5 mg/kg, iv in 60% PEG 200; settings: in vivo
[19] = Oral bioavailability in Sprague-Dawley rat at 30 mg/kg in peanut oil; type: ADME, organism-based; settings: in vivo
[20] = Oral bioavailability in Sprague-Dawley rat at 30 mg/kg in Ca salt in 0.5% methocel; type: ADME, organism-based; settings: in vivo
[21] = AUC (0 to 24 hrs) in Sprague-Dawley rat at 30 mg/kg, po in Ca salt in 0.5% methocel; type: ADME, organism-based; parameters: time < 24 hr, dose 30 mg/kg, route oral; settings: plasma
[22] = Oral bioavailability in Sprague-Dawley rat at 30 mg/kg in lyposin 2; type: ADME, organism-based; settings: in vivo
[23] = Oral bioavailability in Sprague-Dawley rat at 30 mg/kg in 60% PEG 200; type: ADME, organism-based; settings: in vivo
[24] = AUC (0 to 24 hrs) in Sprague-Dawley rat at 30 mg/kg, po in 60% PEG 200; type: ADME, organism-based; parameters: time < 24 hr, dose 30 mg/kg, route oral; settings: plasma
[25] = AUC (0 to 24 hrs) in Sprague-Dawley rat at 30 mg/kg, po in peanut oil; type: ADME, organism-based; parameters: time < 24 hr, dose 30 mg/kg, route oral; settings: plasma
[26] = AUC (0 to 24 hrs) in Sprague-Dawley rat at 30 mg/kg, po in Na salt in 0.5% methocel; type: ADME, organism-based; parameters: time < 24 hr, dose 30 mg/kg, route oral; settings: plasma
[27] = Oral bioavailability in Sprague-Dawley rat at 30 mg/kg in 60% PEG 200 at PH 2.5; type: ADME, organism-based; settings: in vivo
[28] = AUC (0 to 24 hrs) in Sprague-Dawley rat at 30 mg/kg, po in lyposin 2; type: ADME, organism-based; parameters: time < 24 hr, dose 30 mg/kg, route oral; settings: plasma
[29] = Oral bioavailability in Sprague-Dawley rat at 30 mg/kg in Na salt in 0.5% methocel; type: ADME, organism-based; settings: in vivo
[30] = AUC (0 to 24 hrs) in Sprague-Dawley rat at 20 mg/kg, po as 0.5% methocel suspension; type: ADME, organism-based; parameters: time < 24 hr, dose 20 mg/kg, route oral; settings: plasma

T1 sequence (P08684 whole entry): as the sequence (P08684 whole entry) above

SMILES	pIC50 (Cytochrome P450 3A4 [1])	IC50 shift (CYP3A4)	pIC50 (Renin [2])	pIC50 (Cytochrome P450 3A4 [3])	pKi [4]	pIC50 (Renin [5])	Activity (Liver [6]) [%]	Activity (Blood [8]) [%]	Activity (Liver [9]) [%]	AUC(0-t) at 24 h [11] [µM·h]	Activity (Blood [13]) [%]	bioavailability [15] [%]	clearance [18] [mL/min/kg]	further results
COCCCc1cc(CN(C(=O)[C@H]2CNCC[C@@H]2c2ccc(OCCOc3c(Cl)cc(C)cc3Cl)cc2)C2CC2)cc(OCC2(CC#N)CC2)c1	4.71	14.1	7.96	5.85	7.22	10.55	–	–	–	–	–	–	–	–
CCNC(=O)NCCCOc1cc(CCCOC)cc(CN(C(=O)[C@H]2CNCC[C@@H]2c2ccc(OCCOc3c(Cl)cc(C)cc3Cl)cc2)C2CC2)c1	5.20	2.6	8.48	5.62	6.82	10.66	–	–	–	–	–	–	–	–
CCOC(=O)[C@H]1C[C@@H]1COc1cc(CCCOC)cc(CN(C(=O)[C@H]2CNCC[C@@H]2c2ccc(OCCOc3c(Cl)cc(C)cc3Cl)cc2)C2CC2)c1	4.71	14	7.96	5.85	7.10	10.19	60	99	56	5.7	3	52	–	bioavailability [7]: 6%; Activity (Blood [10]): 15%; AUC(0-t) at 24 h [12]: 0.01 µM·h; Activity [14]: 2%
COCCCc1cc(CN(C(=O)[C@H]2CNCC[C@@H]2c2ccc(OCCOc3c(Cl)cc(C)cc3Cl)cc2)C2CC2)cc(OC[C@H]2C[C@@H]2C(=O)O)c1	< 4.30	–	8.96	< 4.30	5.97	10.57	–	–	–	0.1	–	1	60	bioavailability [16]: 0%; AUC(0-t) at 24 h [17]: 0.1 µM·h; bioavailability [19]: 1%; bioavailability [20]: 0%; AUC(0-t) at 24 h [21]: 0.3 µM·h; bioavailability [22]: 0%; bioavailability [23]: 4%; AUC(0-t) at 24 h [24]: 0.5 µM·h; AUC(0-t) at 24 h [25]: 0.1 µM·h; AUC(0-t) at 24 h [26]: 0.1 µM·h; bioavailability [27]: 1%; AUC(0-t) at 24 h [28]: 0.03 µM·h; bioavailability [29]: 1%
COCCCc1cc(CN(C(=O)[C@H]2CNCC[C@@H]2c2ccc(OCCOc3c(Cl)cc(C)cc3Cl)cc2)C2CC2)cc(OC[C@H]2C[C@@H]2C(=O)OCC(=O)N(C)C)c1	–	–	–	–	6.70	–	66	100	–	3.5	1	–	–	–
CCOC(=O)OC(C)OC(=O)[C@H]1C[C@@H]1COc1cc(CCCOC)cc(CN(C(=O)[C@H]2CNCC[C@@H]2c2ccc(OCCOc3c(Cl)cc(C)cc3Cl)cc2)C2CC2)c1 (stereo partly specified)	–	–	–	–	–	–	81	100	90	–	38	–	–	–
COCCCc1cc(CN(C(=O)[C@H]2CNCC[C@@H]2c2ccc(OCCOc3c(Cl)cc(C)cc3Cl)cc2)C2CC2)cc(OC[C@H]2C[C@@H]2C(=O)OCOC(=O)C(C)(C)C)c1	–	–	–	–	7.40	–	83	100	95	0.2	56	–	–	–
COCCCc1cc(CN(C(=O)[C@H]2CN(C(=O)OCc3oc(=O)oc3C)CC[C@@H]2c2ccc(OCCOc3c(Cl)cc(C)cc3Cl)cc2)C2CC2)cc(OC[C@H]2C[C@@H]2C(=O)O)c1	–	–	–	–	5.43	–	98	93	99	–	11	–	–	AUC(0-t) at 24 h [30]: 0.2 µM·h
COCCCc1cc(CN(C(=O)[C@H]2CNCC[C@@H]2c2ccc(OCCOc3c(Cl)cc(C)cc3Cl)cc2)C2CC2)cc(OCCC2(C(=O)O)CCCC2)c1	< 4.30	–	7.91	< 4.30	6.30	11.00	–	–	–	3.3	–	15	27	–
COCCCc1cc(CN(C(=O)[C@H]2CNCC[C@@H]2c2ccc(OCCOc3c(Cl)cc(C)cc3Cl)cc2)C2CC2)cc(OCC[C@](C)(OC)C(=O)O)c1	< 4.30	–	8.68	< 4.30	5.64	10.22	–	–	–	1.2	–	3	23	–
